# Shown are actives, neighbours in structure and some others; about 1.9% of the full set was active somewhere.
# MBD2 inh – blocks human MBD2 binding to methylated DNA. Q9UBB5. TR-FRET, MBD2 binding to methylated oligonucleotide. inhibition, % at 4.4 µM. actives 0.31% (n = 370,000); in the data active = inhibition above about 13%
# UHRF1 MBD2 ctr – UHRF1 methyl-DNA binding inhibition | Q96T88 | UHRF1 binding to methylated oligo, TR-FRET | inhibition, % at 4.4 µM | actives 0.75% (n = 370,000) | AID 687016; in the data active = inhibition above about 21%;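 also: UHRF1 SRA domain binding a hemimethylated CpG hairpin DNA probe; 0% = median of test compound wells and 100% = reference inhibitor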
# TDP2 inh – TDP2 (human) inhibition, absorbance primary screen | O95551 | recombinant TDP2, T5PNP hydrolysis, p-nitrophenol absorbance 415 nm | inhibition, % at 12.8 µM | actives 0.34% (n = 370,000) | AID 720702;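 active = inhibition above the mean of all tested compounds plus 3 SD, set per campaign, cut at about 25% in these data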;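 also: 0% = DMSO with enzyme and 100% = buffer with substrate but no TDP2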
#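 System – recombinant human TDP2 · Amount – 120 nM TDP2 per well · Buffer or medium – Mg2+-containing Tris-HCl buffer, pH 7.5 · Reagent – T5PNP substrate, 5 mM · Dosing – 12.8 µM single point, 1% DMSO · Incubation – 2 h at 37 °C · Measured by – epi absorbance · Read-out basis – percent inhibition · Benchmarks – high control without enzyme, low control DMSO plus TDP2 · Repeats – singlicate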
# CASP6 VEID inh – blocks human caspase-6 cleavage activity | P55212 | purified caspase-6, Z-VEID-R110 cleavage fluorescence | inhibition, % at 12.5 µM | actives 0.53% (n = 350,000) | AID 686996;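 active = mean inhibition across replicates at least about 35%, with every replicate also reaching that limit, limit read from the data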;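 also: 0% = median of neutral control wells and 100% = no fluorescence left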
# NSD2 HMT inh – inhibitors of human histone methyltransferase NSD2; O96028; NSD2 peptide methylation, AlphaScreen, 120 min; inhibition, % at 12.5 µM; actives 0.54% (n = 310,000); in the data active = inhibition above about 50%
# LEDGF integ inh – blocks HIV-1 LEDGF/p75-dependent DNA integration | TR-FRET IN-LEDGF/p75 DNA integration, Eu/Cy5 | inhibition, % at 3.7 µM | actives 0.64% (n = 370,000) | AID 743269;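 active = inhibition above the screen-wide mean plus 3 SD, cut at about 13% in these data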;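 also: signal is the Cy5 over europium emission ratio at 671 and 618 nm; 0% = plate median of compound wells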
# Numbers without * were called inactive; . = no result shown.
SMILES,MBD2 inh,UHRF1 MBD2 ctr,TDP2 inh,CASP6 VEID inh,NSD2 HMT inh,LEDGF integ inh
O=C1NCCC12C(=O)Nc1ccccc12 (stereo not drawn),0,2,5,0,.,-4
COC(=O)c1ccc(Cn2cnc3c(cnn3-c3ccc(Cl)cc3)c2=O)o1,-4,32*,-3,2,-6,-3
Cc1ccc(CNC(=O)C(OC(=O)c2ccco2)C(C)C)cc1 (stereo not drawn),6,-2,0,.,-7,-2
Cc1ccc(S(=O)(=O)N(C)C)cc1NC(=O)COC(=O)/C=C/c1ccc(F)cc1,-1,35*,-14,3,3,4
CC=Cc1ccc2n(c1=O)C[C@@H]1[C@@H](CO)[C@H](C(=O)NCC3CC3)N(C(=O)C3CCOCC3)[C@H]21 (mixture of isomers),.,.,.,-3,.,.
Oc1ccc(CNc2ccccc2F)c2cccnc12,0,-5,-3,2,-2,-7
CN(C)C(=O)[C@@H]1[C@@H](CO)[C@@H]2Cn3c(ccc(C4=CCCCC4)c3=O)[C@H]1N2Cc1ccccc1F,.,.,.,-1,.,.
O=C(Cc1ccccn1)N1CC(=O)N2[C@H](C1)[C@H](c1ccc(C#CC3CCCCC3)cc1)[C@@H]2CO,.,.,.,3,.,.
OCCCCNCc1cc(Br)ccc1OCc1ccccc1,10,29*,1,-7,-3,0
CCOC(=O)C1=C(Cc2ccc(F)cc2)C(=O)c2ccccc2C1=O,-6,-5,31*,.,.,9
CN1CCCCC(NC(=O)COCc2ccccc2)C1=O (stereo not drawn),-8,-1,-11,38*,.,6
CCOc1ccccc1OCCC(=O)NNC(=O)Cn1nc(C)cc1C,2,16,8,46*,4,-2
CCn1cc(CNC(=S)Nc2cccc3ccccc23)cn1,2,-1,-4,53*,0,-2
Cc1cc(C(=O)COc2cccc([N+](=O)[O-])c2)c(C)n1C1CC1,2,0,5,2,0,-1
C[C@H]1CN([C@@H](C)CO)S(=O)(=O)c2ccc(C#CC(C)(C)O)cc2O[C@@H]1CN(C)Cc1ccncc1,.,.,.,4,.,.
O=[N+]([O-])c1ccc(-c2cnc(SC(c3ccccc3)c3ccccc3)[nH]2)cc1,3,45*,5,0,-1,2
Cc1ccc(C2=N/C(=C\c3coc4ccccc4c3=O)C(=O)O2)cc1,-2,4,3,44*,9,40*
COC(=O)c1ccc(C(=O)OC)c(NC(=O)CN(c2ccc3c(c2)OCO3)S(C)(=O)=O)c1,-3,-3,3,42*,1,2
O=C(Nc1c(-c2ccccc2)[nH][nH]c1=O)c1ccc(-c2ccccc2)cc1,4,-6,6,2,.,-2
Cc1cccc(OCC(=O)NNC(=O)c2ccc([N+](=O)[O-])cc2)c1,2,-2,-1,-2,1,6
C=CCN1C(c2ccccc2)=CS/C1=C(\C#N)c1nnc2n1CCCCC2,5,4,1,.,.,0
COc1cc(CNC2CCCC2)c(Br)cc1OC1CCCC1,0,30*,-5,-1,10,-4
Cc1ccc(S(=O)(=O)N(C)C[C@H]2Oc3ncc(-c4ccncc4)cc3C(=O)N([C@@H](C)CO)C[C@H]2C)cc1,.,.,.,-1,.,.
COc1cc(-c2nnc(NC(=O)c3ccc(S(=O)(=O)N4CCOCC4)cc3)o2)cc(OC)c1OC,-3,82*,5,1,33,-2
CS(=O)(=O)Nc1ccc2c(c1)[C@H]1C[C@@H](CC(=O)NCCN3CCCCC3)O[C@@H](CO)[C@H]1O2,.,.,.,-2,.,.
CC1=C(C(=O)N2CCOCC2)CC(CC(=O)NC2CCCCC2)C(=O)N1Cc1ccccc1 (stereo not drawn),13,22*,3,3,.,1
O=C(COC(=O)c1cccc(OC(F)F)c1)Nc1cccc(S(=O)(=O)N2CCCC2)c1,2,-1,13,60*,-1,-1
OC(C#CCN1CCCC1)(c1ccccc1)c1cccc(F)c1 (stereo not drawn),-7,-1,-6,.,3,5
CCOC(=O)C1=C(C)N(C)C(=O)NC1c1c(C)nn(-c2ccc(C)cc2)c1Cl (stereo not drawn),4,23*,7,.,0,0
